# Activity calls are given as the source filed them. The rule behind the calls is not given here.
# What was measured:
# [1] = target: ATPase family AAA domain-containing protein 2B (Homo sapiens) (UniProt Q9ULI0); test: Binding affinity to human partial length ATAD2B (Q955 to R1082 residues) expressed in Escherichia coli BL21 cells assessed as residual binding level at 1 uM measured after 1 hr by quantitative PCR based BROMOscan assay relative to control
# In short: (§1)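 A BROMOScan competition-binding panel of 32 bromodomains was run at a single 1 μM compound concentration. Results are primary-screen 'Percent Control', where lower values indicate stronger binding.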
# [2] = AUC (0 to infinity) in ICR mouse plasma at 100 mg/kg, po administered via gavage measured after 0.25 to 24 hrs by UPLC/MS analysis; assay type: ADME, organism-based; parameters: dose 100 mg/kg, time infinity, route oral
# In short: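 Male ICR mice were dosed orally in 1% DMSO/0.5% HPMC vehicle. Plasma (and brain, where stated) concentrations gave Tmax, Cmax, T1/2, AUC0-t and AUC0-inf.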
# [3] = Ratio of drug level in brain to plasma in rat; assay type: ADME
# In short: (§2)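 Rats dosed orally at 50 mg/kg in 1% DMSO/0.5% HPMC; drug measured in plasma and brain.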
# [4] = target: Histone acetyltransferase p300 (Homo sapiens) (UniProt Q09472); test: Binding affinity to human partial length EP300 (A1040 to G1161 residues) expressed in Escherichia coli BL21 cells assessed as residual binding level at 1 uM measured after 1 hr by quantitative PCR based BROMOscan assay relative to control; in short: as §1
# [5] = target: Bromodomain testis-specific protein (Homo sapiens) (UniProt Q58F21); test: Binding affinity to human partial length BRDT bromodomain 1 (N21 to E137 residues) expressed in Escherichia coli BL21 cells assessed as residual binding level at 1 uM measured after 1 hr by quantitative PCR based BROMOscan assay relative to control; in short: as §1
# [6] = target: Bromodomain-containing protein 2 (Homo sapiens) (UniProt P25440); test: Binding affinity to human partial length BRD2 bromodomain 1 isoform 1 (K71 to N194 residues) expressed in Escherichia coli BL21 cells assessed as residual binding level at 1 uM measured after 1 hr by quantitative PCR based BROMOscan assay relative to control; in short: as §1
# [7] = target: T1, Bromodomain-containing protein 4 (Homo sapiens, UniProt O60885); test: Binding affinity to human partial length BRD4 bromodomain 2 long isoform (K333 to E460 residues) expressed in Escherichia coli BL21 cells assessed as residual binding level at 1 uM measured after 1 hr by quantitative PCR based BROMOscan assay relative to control; in short: as §1
# [8] = target: Proto-oncogene tyrosine-protein kinase Src (Homo sapiens) (UniProt P12931); test: Inhibition of Src (unknown origin) at 10 uM using poly (Glu, Tyr) 4:1 as substrate after 60 mins by ELISA
# [9] = Half life in dog plasma at 1 mg/kg, iv; assay type: ADME, organism-based, Canis lupus familiaris
# [10] = Tmax in rat plasma at 50 mg/kg, po; assay type: ADME, organism-based; in short: as §2
# A549 = test: Antiproliferative activity against human A549 cells after 72 hrs by CCK8 or SRB assay; assay type: functional, cell-based
# [11] = target: Histone acetyltransferase p300 (Homo sapiens) (UniProt Q09472); test: Inhibition of EP300 (unknown origin) at 1 uM
# In short: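 Bromodomain binding panel (32 bromodomains) screened at 1 μM; primary binding read-out reported as percent of control, lower values meaning stronger binding.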
# [12] = target: T1, Bromodomain-containing protein 4; test: Binding affinity to human partial length BRD4 bromodomain 1 long isoform (N44 to E168 residues) expressed in Escherichia coli BL21 cells assessed as residual binding level at 1 uM measured after 1 hr by quantitative PCR based BROMOscan assay relative to control; in short: as §1
# AGS = test: Antiproliferative activity against human AGS cells after 72 hrs by CCK8 or SRB assay; assay type: functional, cell-based
# [13] = AUC (0 to t) in dog plasma at 3 mg/kg, po; assay type: ADME, organism-based, Canis lupus familiaris
# In short: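 Compound was given orally or intravenously in 1% DMSO/0.5% HPMC vehicle. Concentrations in plasma, or in brain where stated, gave Tmax, Cmax, T1/2, AUC0-t and AUC0-inf.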
# Histone acetyltransferase p300 (Homo sapiens), sequence (Q09472 whole entry, the tested form may be a part): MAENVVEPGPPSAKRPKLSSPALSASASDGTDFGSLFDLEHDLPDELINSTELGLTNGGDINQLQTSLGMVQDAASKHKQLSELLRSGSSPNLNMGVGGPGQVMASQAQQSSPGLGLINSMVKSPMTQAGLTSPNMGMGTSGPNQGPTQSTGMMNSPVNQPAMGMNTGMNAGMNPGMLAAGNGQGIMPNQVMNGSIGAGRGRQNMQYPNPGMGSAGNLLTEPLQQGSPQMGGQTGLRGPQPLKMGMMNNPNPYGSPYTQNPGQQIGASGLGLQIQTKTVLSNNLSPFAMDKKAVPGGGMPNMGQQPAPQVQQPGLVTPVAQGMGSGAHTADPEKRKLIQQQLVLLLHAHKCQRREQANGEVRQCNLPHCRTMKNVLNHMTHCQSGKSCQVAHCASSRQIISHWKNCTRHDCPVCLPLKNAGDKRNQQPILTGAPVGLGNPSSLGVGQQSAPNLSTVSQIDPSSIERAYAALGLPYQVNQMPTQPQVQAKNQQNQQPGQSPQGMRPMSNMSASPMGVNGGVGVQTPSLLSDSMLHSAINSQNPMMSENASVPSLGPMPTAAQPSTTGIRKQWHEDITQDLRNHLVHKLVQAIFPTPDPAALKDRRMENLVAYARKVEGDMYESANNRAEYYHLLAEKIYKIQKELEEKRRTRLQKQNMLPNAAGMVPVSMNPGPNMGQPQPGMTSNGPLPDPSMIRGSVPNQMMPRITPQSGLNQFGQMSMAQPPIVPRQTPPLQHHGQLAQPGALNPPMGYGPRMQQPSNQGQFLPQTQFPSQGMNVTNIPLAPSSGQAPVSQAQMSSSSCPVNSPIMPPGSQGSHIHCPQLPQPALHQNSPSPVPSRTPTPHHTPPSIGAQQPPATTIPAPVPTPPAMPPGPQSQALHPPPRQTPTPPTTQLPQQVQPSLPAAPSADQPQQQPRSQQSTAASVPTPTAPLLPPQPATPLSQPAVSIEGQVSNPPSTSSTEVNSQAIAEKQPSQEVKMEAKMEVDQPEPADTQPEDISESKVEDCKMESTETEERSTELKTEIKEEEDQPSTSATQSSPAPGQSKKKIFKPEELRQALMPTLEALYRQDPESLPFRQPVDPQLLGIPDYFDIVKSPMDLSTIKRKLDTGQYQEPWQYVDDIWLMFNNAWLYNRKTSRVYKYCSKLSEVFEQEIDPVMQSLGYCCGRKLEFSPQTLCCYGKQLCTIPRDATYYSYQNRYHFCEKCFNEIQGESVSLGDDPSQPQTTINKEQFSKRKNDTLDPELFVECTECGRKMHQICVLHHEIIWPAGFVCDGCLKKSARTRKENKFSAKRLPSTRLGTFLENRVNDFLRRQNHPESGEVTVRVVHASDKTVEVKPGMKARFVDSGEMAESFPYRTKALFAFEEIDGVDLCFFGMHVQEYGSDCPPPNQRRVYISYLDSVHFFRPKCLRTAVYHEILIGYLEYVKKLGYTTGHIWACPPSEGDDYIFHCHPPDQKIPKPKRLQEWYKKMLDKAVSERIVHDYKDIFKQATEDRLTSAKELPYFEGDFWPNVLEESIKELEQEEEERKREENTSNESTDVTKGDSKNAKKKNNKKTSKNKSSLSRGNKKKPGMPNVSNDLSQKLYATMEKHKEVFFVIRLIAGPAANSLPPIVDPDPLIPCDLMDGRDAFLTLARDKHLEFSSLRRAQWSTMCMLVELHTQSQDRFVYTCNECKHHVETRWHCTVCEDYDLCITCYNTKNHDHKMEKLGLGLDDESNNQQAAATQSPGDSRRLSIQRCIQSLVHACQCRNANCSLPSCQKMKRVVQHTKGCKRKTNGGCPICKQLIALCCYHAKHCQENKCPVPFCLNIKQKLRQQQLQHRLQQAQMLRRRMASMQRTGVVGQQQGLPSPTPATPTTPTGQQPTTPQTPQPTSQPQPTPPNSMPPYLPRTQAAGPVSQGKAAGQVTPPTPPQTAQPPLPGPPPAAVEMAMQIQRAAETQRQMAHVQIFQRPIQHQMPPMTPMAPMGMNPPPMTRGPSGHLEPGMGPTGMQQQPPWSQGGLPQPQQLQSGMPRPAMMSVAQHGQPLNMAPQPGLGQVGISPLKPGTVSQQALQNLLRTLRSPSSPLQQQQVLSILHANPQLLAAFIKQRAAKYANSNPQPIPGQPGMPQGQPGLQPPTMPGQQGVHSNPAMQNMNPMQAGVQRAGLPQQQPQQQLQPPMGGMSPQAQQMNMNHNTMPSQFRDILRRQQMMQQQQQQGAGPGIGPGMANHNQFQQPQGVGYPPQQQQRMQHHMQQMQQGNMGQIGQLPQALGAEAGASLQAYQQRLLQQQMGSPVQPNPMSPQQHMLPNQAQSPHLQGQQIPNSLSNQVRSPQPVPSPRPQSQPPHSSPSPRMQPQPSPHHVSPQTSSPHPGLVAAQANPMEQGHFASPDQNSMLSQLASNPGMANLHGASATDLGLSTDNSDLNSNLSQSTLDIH
# ATPase family AAA domain-containing protein 2B (Homo sapiens), sequence (Q9ULI0 whole entry, the tested form may be a part): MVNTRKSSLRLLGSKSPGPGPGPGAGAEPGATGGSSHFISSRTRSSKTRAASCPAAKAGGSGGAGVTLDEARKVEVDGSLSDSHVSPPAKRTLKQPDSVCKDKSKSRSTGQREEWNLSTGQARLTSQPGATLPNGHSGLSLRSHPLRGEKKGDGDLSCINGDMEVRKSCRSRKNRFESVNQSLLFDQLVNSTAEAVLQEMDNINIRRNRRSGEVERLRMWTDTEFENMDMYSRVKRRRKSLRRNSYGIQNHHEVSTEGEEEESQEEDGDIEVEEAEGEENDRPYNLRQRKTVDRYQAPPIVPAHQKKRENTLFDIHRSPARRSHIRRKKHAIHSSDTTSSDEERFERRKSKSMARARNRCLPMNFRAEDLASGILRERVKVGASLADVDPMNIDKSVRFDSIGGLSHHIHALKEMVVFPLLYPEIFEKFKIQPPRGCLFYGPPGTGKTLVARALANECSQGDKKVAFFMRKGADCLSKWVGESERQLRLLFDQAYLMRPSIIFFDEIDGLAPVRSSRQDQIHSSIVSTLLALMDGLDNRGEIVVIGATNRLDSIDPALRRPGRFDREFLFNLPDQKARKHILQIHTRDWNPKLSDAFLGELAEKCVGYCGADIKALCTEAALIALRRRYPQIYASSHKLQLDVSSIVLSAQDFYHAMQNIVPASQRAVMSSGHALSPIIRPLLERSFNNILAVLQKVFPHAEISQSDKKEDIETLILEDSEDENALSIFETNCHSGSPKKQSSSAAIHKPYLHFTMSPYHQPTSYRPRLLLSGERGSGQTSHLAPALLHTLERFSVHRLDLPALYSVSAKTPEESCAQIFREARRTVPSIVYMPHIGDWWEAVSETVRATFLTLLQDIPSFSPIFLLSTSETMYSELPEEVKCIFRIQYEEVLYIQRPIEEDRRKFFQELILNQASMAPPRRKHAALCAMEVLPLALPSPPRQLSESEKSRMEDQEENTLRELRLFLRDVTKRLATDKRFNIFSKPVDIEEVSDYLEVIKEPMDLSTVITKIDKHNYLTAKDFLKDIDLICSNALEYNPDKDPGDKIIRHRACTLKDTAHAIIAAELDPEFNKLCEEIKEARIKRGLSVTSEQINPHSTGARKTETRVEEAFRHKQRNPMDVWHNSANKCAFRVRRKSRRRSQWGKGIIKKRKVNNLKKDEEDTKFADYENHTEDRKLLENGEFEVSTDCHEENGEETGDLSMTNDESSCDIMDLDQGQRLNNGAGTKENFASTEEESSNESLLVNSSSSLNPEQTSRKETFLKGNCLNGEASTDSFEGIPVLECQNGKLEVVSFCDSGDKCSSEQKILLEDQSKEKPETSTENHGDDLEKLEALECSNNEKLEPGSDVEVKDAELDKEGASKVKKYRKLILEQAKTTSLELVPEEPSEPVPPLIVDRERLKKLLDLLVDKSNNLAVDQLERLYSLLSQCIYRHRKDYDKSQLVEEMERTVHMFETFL
# Bromodomain-containing protein 2 (Homo sapiens), sequence (P25440 whole entry, looked up, the tested form may be a part, canonical isoform): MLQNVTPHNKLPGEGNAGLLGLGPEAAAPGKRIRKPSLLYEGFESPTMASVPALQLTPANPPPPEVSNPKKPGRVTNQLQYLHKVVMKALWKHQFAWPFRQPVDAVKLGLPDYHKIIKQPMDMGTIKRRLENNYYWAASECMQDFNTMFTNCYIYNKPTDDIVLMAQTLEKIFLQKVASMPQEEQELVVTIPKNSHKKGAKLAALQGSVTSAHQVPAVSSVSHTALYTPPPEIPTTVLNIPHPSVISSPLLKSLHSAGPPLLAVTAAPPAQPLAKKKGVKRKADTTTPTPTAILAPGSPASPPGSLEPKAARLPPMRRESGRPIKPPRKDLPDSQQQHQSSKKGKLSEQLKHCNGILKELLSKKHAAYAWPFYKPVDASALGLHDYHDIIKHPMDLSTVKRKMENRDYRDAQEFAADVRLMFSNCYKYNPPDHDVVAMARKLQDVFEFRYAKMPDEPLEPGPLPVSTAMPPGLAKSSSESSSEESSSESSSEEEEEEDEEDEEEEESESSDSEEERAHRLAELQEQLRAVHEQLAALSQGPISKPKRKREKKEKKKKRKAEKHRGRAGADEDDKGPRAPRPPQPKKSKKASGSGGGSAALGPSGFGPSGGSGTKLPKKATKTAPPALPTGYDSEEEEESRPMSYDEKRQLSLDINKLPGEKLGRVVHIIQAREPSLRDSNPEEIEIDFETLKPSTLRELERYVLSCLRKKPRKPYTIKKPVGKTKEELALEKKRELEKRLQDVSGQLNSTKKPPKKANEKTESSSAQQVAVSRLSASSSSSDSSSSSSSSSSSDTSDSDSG
structure (smiles),measurement,setting,value
Cc1ccc(-n2nc(C(=O)N3C[C@@H](C)N[C@@H](C)C3)nc2-c2ccc3c(c2)N(C2CCCC2)[C@H](C)C(=O)N3C)cc1,Activity,[1],70 to 100%
same,AUC(0-inf),[2],82.4 µg·h/mL
same,BPR,[3],8.7%
same,Activity,[4],20 to 50%
same,Activity,[5],< 5%
same,Activity,[6],< 5%
same,Activity,[7],< 5%
same,inhibition,[8],Active
same,half-life,[9],9.4 h
same,Tmax,[10],0.4 h
same,Activity,A549,Active
same,inhibition,[11],inactive
same,Activity,[12],< 5%
same,Activity,AGS,Active
same,AUC(0-t),[13],0.747 µg·h/mL
